# Results taken from ChEMBL document CHEMBL5724801, “EUbOPEN Chemogenomics Library - Multiplex” (2024).
# Values joined by “and” are separate entries in the source; they are usually repeats but may differ in a detail not shown here. Equal values may be shown once.
# Tested on: Fibroblast
# Test: Multiplex assay against human fibroblast
# Assay type: toxicity, cell-based
# Procedure, shortened: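 Compound was added to live cells that had been stained at seeding with Hoechst33342, BioTracker Green Microtubule Cytoskeleton Dye, MitoTracker Red and Annexin V Alexa Fluor 680, and imaging followed on a CQ1 microscope at 37°C and 5% CO2. CellPathfinder machine-learning gating divided cells into Hoechst high-intensity objects or normal cells, normal cells into healthy, pyknosed or fragmented nuclei, and pyknosed cells into mitotic or apoptotic. Tubulin, mitochondrial-mass and membrane-permeability phenotypes are per cents of healthy-nucleus cells.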
# [1] = 12 h, 1 µM, compound concentration 1 uM
# [2] = 12 h, 10 µM, compound concentration 10 uM
# [3] = 24 h, 1 µM, compound concentration 1 uM
# [4] = 24 h, 10 µM, compound concentration 10 uM
# [5] = 48 h, 1 µM, compound concentration 1 uM
# [6] = 48 h, 10 µM, compound concentration 10 uM
smiles,measurement,setting,value
O=c1ccc2ccc(OCCCCN3CCN(c4cccc5sccc45)CC3)cc2[nH]1 [BREXPIPRAZOLE],Population Apoptotic (%),[1],56% and 48%
same,Population Fragmented Nuclei (%),[1],17% and 33%
same,Population Healthy Nuclei (%),[1],62% and 44%
same,Population Hoechst High Intensity Objects (%),[1],2% and 5%
same,Population Membrane Permeable-Phenotype (%),[1],0% and 2%
same,Population Mitochondria Different-Phenotype (%),[1],5% and 15%
same,Population Mitotic Cells (%),[1],44% and 51%
same,Population Normal (%),[1],97% and 94%
same,Population Pyknosed Nuclei (%),[1],20% and 21%
same,Population Tubulin-Different-Phenotype (%),[1],41% and 73%
same,Total Cell Count,[1],126 and 169
same,Population Apoptotic (%),[2],68% and 45%
same,Population Fragmented Nuclei (%),[2],16% and 30%
same,Population Healthy Nuclei (%),[2],64% and 49%
same,Population Hoechst High Intensity Objects (%),[2],1% and 11%
same,Population Membrane Permeable-Phenotype (%),[2],0% and 2%
same,Population Mitochondria Different-Phenotype (%),[2],39% and 25%
same,Population Mitotic Cells (%),[2],31% and 54%
same,Population Normal (%),[2],98% and 88%
same,Population Pyknosed Nuclei (%),[2],19% and 20%
same,Population Tubulin-Different-Phenotype (%),[2],83% and 81%
same,Total Cell Count,[2],203 and 243
same,Population Apoptotic (%),[3],56% and 33%
same,Population Fragmented Nuclei (%),[3],17% and 32%
same,Population Healthy Nuclei (%),[3],69% and 52%
same,Population Hoechst High Intensity Objects (%),[3],1% and 3%
same,Population Membrane Permeable-Phenotype (%),[3],0% and 2%
same,Population Mitochondria Different-Phenotype (%),[3],8% and 14%
same,Population Mitotic Cells (%),[3],43% and 66%
same,Population Normal (%),[3],98% and 96%
same,Population Pyknosed Nuclei (%),[3],13% and 14%
same,Population Tubulin-Different-Phenotype (%),[3],43% and 76%
same,Total Cell Count,[3],122 and 173
same,Population Apoptotic (%),[4],58% and 65%
same,Population Fragmented Nuclei (%),[4],13% and 30%
same,Population Healthy Nuclei (%),[4],54% and 40%
same,Population Hoechst High Intensity Objects (%),[4],13% and 19%
same,Population Membrane Permeable-Phenotype (%),[4],0%
same,Population Mitochondria Different-Phenotype (%),[4],63% and 34%
same,Population Mitotic Cells (%),[4],41% and 34%
same,Population Normal (%),[4],86% and 80%
same,Population Pyknosed Nuclei (%),[4],31% and 28%
same,Population Tubulin-Different-Phenotype (%),[4],85% and 71%
same,Total Cell Count,[4],218 and 239
same,Population Apoptotic (%),[5],62% and 60%
same,Population Fragmented Nuclei (%),[5],24% and 42%
same,Population Healthy Nuclei (%),[5],62% and 51%
same,Population Hoechst High Intensity Objects (%),[5],4%
same,Population Membrane Permeable-Phenotype (%),[5],0% and 1%
same,Population Mitochondria Different-Phenotype (%),[5],10% and 9%
same,Population Mitotic Cells (%),[5],37% and 40%
same,Population Normal (%),[5],95%
same,Population Pyknosed Nuclei (%),[5],12% and 5%
same,Population Tubulin-Different-Phenotype (%),[5],52% and 67%
same,Total Cell Count,[5],133 and 175
same,Population Apoptotic (%),[6],62% and 44%
same,Population Fragmented Nuclei (%),[6],18% and 30%
same,Population Healthy Nuclei (%),[6],50% and 43%
same,Population Hoechst High Intensity Objects (%),[6],34%
same,Population Membrane Permeable-Phenotype (%),[6],0%
same,Population Mitochondria Different-Phenotype (%),[6],60% and 20%
same,Population Mitotic Cells (%),[6],37% and 55%
same,Population Normal (%),[6],65%
same,Population Pyknosed Nuclei (%),[6],31% and 26%
same,Population Tubulin-Different-Phenotype (%),[6],88% and 55%
same,Total Cell Count,[6],208 and 317
COCCNc1cc(NC(=O)N2CCCc3cc(CN4CCOCC4=O)c(C=O)nc32)ncc1C#N,Population Fragmented Nuclei (%),[1],9.19% and 4.72%
same,Population Healthy Nuclei (%),[1],62.7% and 77.36%
same,Population Hoechst High Intensity Objects (%),[1],0%
same,Population Membrane Permeable-Phenotype (%),[1],4.31% and 4.27%
same,Population Mitochondria Different-Phenotype (%),[1],4.31% and 6.71%
same,Population Mitotic Cells (%),[1],92.31% and 76.32%
same,Population Normal (%),[1],100%
same,Population Pyknosed Nuclei (%),[1],28.11% and 17.92%
same,Population Tubulin-Different-Phenotype (%),[1],12.07% and 18.29%
same,Total Cell Count,[1],185 and 212
same,Population Apoptotic (%),[2],11.11% and 16.67%
same,Population Fragmented Nuclei (%),[2],13.02% and 4.35%
same,Population Healthy Nuclei (%),[2],54.17% and 72.83%
same,Population Hoechst High Intensity Objects (%),[2],0% and 0.54%
same,Population Membrane Permeable-Phenotype (%),[2],9.62% and 8.21%
same,Population Mitochondria Different-Phenotype (%),[2],20.19% and 13.43%
same,Population Mitotic Cells (%),[2],88.89% and 83.33%
same,Population Normal (%),[2],100% and 99.46%
same,Population Pyknosed Nuclei (%),[2],32.81% and 22.83%
same,Population Tubulin-Different-Phenotype (%),[2],43.27% and 48.51%
same,Total Cell Count,[2],192 and 185
same,Population Fragmented Nuclei (%),[3],7.46% and 3.69%
same,Population Healthy Nuclei (%),[3],72.64% and 83.41%
same,Population Hoechst High Intensity Objects (%),[3],0%
same,Population Membrane Permeable-Phenotype (%),[3],4.79% and 2.76%
same,Population Mitochondria Different-Phenotype (%),[3],2.05% and 5.52%
same,Population Mitotic Cells (%),[3],95% and 78.57%
same,Population Normal (%),[3],100%
same,Population Pyknosed Nuclei (%),[3],19.9% and 12.9%
same,Population Tubulin-Different-Phenotype (%),[3],10.27% and 12.15%
same,Total Cell Count,[3],201 and 217
same,Population Apoptotic (%),[4],26.32% and 30%
same,Population Fragmented Nuclei (%),[4],10.14% and 8.42%
same,Population Healthy Nuclei (%),[4],71.5% and 70.53%
same,Population Hoechst High Intensity Objects (%),[4],0%
same,Population Membrane Permeable-Phenotype (%),[4],12.84% and 7.46%
same,Population Mitochondria Different-Phenotype (%),[4],15.54% and 15.67%
same,Population Mitotic Cells (%),[4],73.68% and 70%
same,Population Normal (%),[4],100%
same,Population Pyknosed Nuclei (%),[4],18.36% and 21.05%
same,Population Tubulin-Different-Phenotype (%),[4],43.24% and 50.75%
same,Total Cell Count,[4],207 and 190
same,Population Apoptotic (%),[5],15.38% and 26.32%
same,Population Fragmented Nuclei (%),[5],7.73% and 4.91%
same,Population Healthy Nuclei (%),[5],86.7% and 86.61%
same,Population Hoechst High Intensity Objects (%),[5],0%
same,Population Membrane Permeable-Phenotype (%),[5],1.49% and 2.58%
same,Population Mitochondria Different-Phenotype (%),[5],7.92% and 1.03%
same,Population Mitotic Cells (%),[5],84.62% and 73.68%
same,Population Normal (%),[5],100%
same,Population Pyknosed Nuclei (%),[5],5.58% and 8.48%
same,Population Tubulin-Different-Phenotype (%),[5],5.45% and 12.89%
same,Total Cell Count,[5],233 and 224
same,Population Apoptotic (%),[6],25% and 38.46%
same,Population Fragmented Nuclei (%),[6],13.64% and 8.2%
same,Population Healthy Nuclei (%),[6],79.09% and 84.7%
same,Population Hoechst High Intensity Objects (%),[6],0%
same,Population Membrane Permeable-Phenotype (%),[6],4.02% and 7.74%
same,Population Mitotic Cells (%),[6],75% and 61.54%
same,Population Normal (%),[6],100%
same,Population Pyknosed Nuclei (%),[6],7.27% and 7.1%
same,Population Tubulin-Different-Phenotype (%),[6],24.71% and 43.87%
same,Total Cell Count,[6],220 and 183
